Test results: ChEMBL document CHEMBL1126823, “Benextramine-neuropeptide Y receptor interactions: contribution of the benzylic moieties to [3H]neuropeptide Y displacement activity” (J Med Chem, 1993)

Experiments:
[1] = Relative potency of compound at alpha-adrenoceptor to that of benextramine was measured by ability to antagonize the effect of epinephrine on the contractions of the electrically stimulated rat vas deferens; format: tissue-based
Rattus norvegicus = organism: Rattus norvegicus; assay: Displacement of [3H]NPY from rat brain NPY receptor compared to benextramine
Procedure, shortened: (§1)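 Male Sprague-Dawley rat (250-300 g) brain membrane homogenate (1.2-1.6 mg protein/mL) incubated with 1.0 nM [3H]NPY and analog 10^-3 to 10^-7 M in Krebs-Ringer bicarbonate/50 mM phosphate, 0.1% BSA, 0.05% bacitracin, pH 7.4, 90 min at 25 °C. Nonspecific binding defined with 1 µM NPY. Filtration onto PEI-treated glass-fiber filters, scintillation counting. IC50 from competitive binding isotherm fit.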

[2] = Binding affinity against rat NPY receptor by using [3H]NPY as radioligand; procedure, shortened: as §1

SMILES	Relative activity [1]	Relative activity (Rattus norvegicus)	IC50 [2] [µM]
c1ccc2cc(CNCCCCCCNCCSSCCNCCCCCCNCc3ccc4ccccc4c3)ccc2c1	0.27	1.8	31.3
Clc1ccccc1CNCCCCCCNCCSSCCNCCCCCCNCc1ccccc1Cl	0.44	0.7	79.9
COc1ccc(CNCCCCCCNCCSSCCNCCCCCCNCc2ccc(OC)cc2)cc1	0.81	1.3	44.1
Oc1ccc(CNCCCCCCNCCSSCCNCCCCCCNCc2ccc(O)cc2)cc1	0.14	0.4	162
c1ccc(CNCCCCCCNCCSSCCNCCCCCCNCc2ccccc2)cc1	0.9	0.3	191
Clc1cccc(CNCCCCCCNCCSSCCNCCCCCCNCc2cccc(Cl)c2)c1	0.46	1.2	46.7
Oc1cccc(CNCCCCCCNCCSSCCNCCCCCCNCc2cccc(O)c2)c1	0.24	2.8	20.3
NCCCCCCNCCSSCCNCCCCCCN	0.27	< 0.04	> 1400
COc1ccccc1CNCCCCCCNCCSSCCNCCCCCCNCc1ccccc1OC [BENEXTRAMINE]	1	1	57.6
Clc1ccc(CNCCCCCCNCCSSCCNCCCCCCNCc2ccc(Cl)cc2)cc1	0.5	1.5	37.8
Oc1ccccc1CNCCCCCCNCCSSCCNCCCCCCNCc1ccccc1O	0.36	1.1	50.6
COc1cccc(CNCCCCCCNCCSSCCNCCCCCCNCc2cccc(OC)c2)c1	0.72	2.7	21.5
